Source: PMC9148379 (Alzheimer's & Dementia, 2021)
Where two headings read alike, the source gives them in different places.

Key:
[1] = Experiment 7: two-week intermediate storage in the fridge; type: in vitro ADME, human; settings: EDTA plasma, 2 weeks at −20°C before −80°C; six Aβ assays
[2] = cited from earlier work; for time from which levels in whole blood at RT started declining: different assays than used in this study
[3] = cited from earlier work
[4] = Experiment 8: aliquot freeze-thawing; type: in vitro ADME, human; settings: EDTA plasma; for impact of sample freeze–thawing (up to four cycles) on values: six Aβ assays
How it was run: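 Human EDTA plasma subjected to repeated freeze–thaw was compared with reference aliquots (centrifuged 1800 × g at room temperature after 30 min standing at room temperature, aliquoted immediately, stored at −80°C). Each value was normalized to its reference as %recovery, and the group median per condition was taken. A median change >10% was deemed relevant. GFAP was measured with the pre-commercial Simoa Neurology 4-Plex E kit.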

[5] = cited from earlier work; remark: listed apart in the source
[6] = type: in vitro ADME, human; settings: EDTA whole blood, Simoa N3PA

In the case of “Aβ40: endogenous amyloid beta 40 peptide measured in blood as Alzheimer's disease biomarker”, the “decrease of values after two‐week intermittent storage at −20°C” value [1] is given as “did not”, the “time from which levels in whole blood at RT started declining” value (from here on “time from which levels in whole blood”) ([2]; ref 33) is given as 1 h and the “time from which levels in whole blood” value ([2]; ref 36) is given as 48 h. The “time from which levels in separated plasma decline at RT” value [3] was 8 h and the “impact of sample freeze–thawing (up to four cycles) on values” [4] was “did not impact”.
For “Aβ42: endogenous amyloid beta 42 peptide measured in blood as Alzheimer's disease biomarker”, the “decrease of values after two‐week intermittent storage at −20°C” value [1] is given as “did not”, the “time from which levels in whole blood” value ([2]; ref 33) is given as 1 h and the “time from which levels in whole blood” value ([2]; ref 36) is given as 6 h. For the same substance, the “time from which levels in separated plasma decline at RT” value [3] was 6 h and the “impact of sample freeze–thawing (up to four cycles) on values” [4] was “did not impact”.
For glial fibrillary acidic protein [GFAP], the “plasma levels at freeze–thaw cycle 4” value [5] is given as “remained stable”, the “median recovery after four additional freeze–thaw cycles, other biomarkers” value ([4]; GFAP by Simoa N4PE) is given as 113% and the “change at the second freeze–thaw cycle” value ([4]; Simoa N4PE) is given as “no change”.
In the case of total tau [t‐tau], the “median recovery, tubes held at RT for 3 hours pending centrifugation” value ([6]; 3 hours) is given as 83%, the “median recovery, tubes held at RT for 24 hours pending centrifugation” value ([6]; 24 hours) is given as 49% and the “time for which t‐tau was stable prior to centrifugation” value ([2]; other t‐tau assays) is given as “up to 6 hours”.
